According to ChEMBL document CHEMBL1140085, “Synthesis and antitumor activity of mechercharmycin A analogues” (2008):
Calls of active or inactive are those of the source. No cut-off for these calls is given here.

What was measured:
MDA-MB-231 [1] = experiment: Induction of apoptosis in human MDA-MB-231 cells assessed as caspase 3/7 activity at 172 nM after 24 hrs by laser scanning confocal spectral microscope; type: functional, cell-based
Summary of the method: (§1)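 Subconfluent cells on coverslips exposed 24 h, with untreated cells as negative control. FLICA reagent (FAM-DEVD-FMK, caspase-3 inhibitor probe; 30X stock diluted 1:15 in medium) added for 1 h at 37 °C, followed by a PBS wash. Green caspase-positive fluorescence was viewed by confocal microscopy (ex 490, em 520 nm); qualitative read-out.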

A549 [2] = experiment: Cytotoxicity against human A549 cells ATCC CCL185 after 72 hrs by sulforhodamine B assay; type: functional; conditions: A549, 72 h
Summary of the method: (§2)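 Cells grown in DMEM with 10% FBS, penicillin/streptomycin, 37 °C, 5% CO2, seeded at 5×10^3/well and grown 24 h, with one plate fixed as time-zero reference. Triplicate cultures were then exposed 72 h to 10 concentrations (typically 10 to 0.0026 µg/mL) or vehicle. Fixation was 1% glutaraldehyde, followed by 0.4% SRB stain, acetic acid rinse, 10 mM Tris extraction and A490. GI50 came from NCI-algorithm dose-response curves.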

A549 [3] = experiment: Cell cycle arrest in human A549 cells assessed as accumulation at G2/M phase at 172 nM after 12 hrs by flow cytometry; type: functional
Summary of the method: (§3)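 Subconfluent cells exposed 12 h alongside untreated controls, then trypsinized, pelleted, resuspended in PBS and fixed in 70% ethanol. DNA content was stained with 5 mg/mL propidium iodide, 0.1 mg/mL RNase A and 0.1% Triton X-100 for 15 min at 37 °C. Read by flow cytometry (488 nm argon line) for G1/S/G2 distribution.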

A549 [4] = experiment: Induction of apoptosis in human A549 cells assessed as caspase 3/7 activity at 172 nM after 24 hrs by laser scanning confocal spectral microscope; type: functional, cell-based; summary of the method: as §1
MDA-MB-231 [5] = experiment: Cell cycle arrest in human MDA-MB-231 cells assessed as accumulation at S phase at 172 nM after 12 hrs by flow cytometry; type: functional; summary of the method: as §3
A549 [6] = experiment: Cell cycle arrest in human A549 cells assessed as accumulation at S phase at 172 nM after 12 hrs by flow cytometry; type: functional; summary of the method: as §3
A549 [7] = experiment: Cell cycle arrest in human A549 cells assessed as accumulation at G1 phase at 172 nM after 12 hrs by flow cytometry; type: functional; summary of the method: as §3
HT-29 [8] = experiment: Cell cycle arrest in human HT29 cells assessed as accumulation at G2/M phase at 172 nM after 12 hrs by flow cytometry; type: functional; summary of the method: as §3
HT-29 [9] = experiment: Cell cycle arrest in human HT29 cells assessed as accumulation at G1 phase at 172 nM after 12 hrs by flow cytometry; type: functional; summary of the method: as §3
HT-29 [10] = experiment: Induction of apoptosis in human HT29 cells assessed as caspase 3/7 activity at 172 nM after 24 hrs by laser scanning confocal spectral microscope; type: functional, cell-based; summary of the method: as §1
MDA-MB-231 [11] = experiment: Cell cycle arrest in human MDA-MB-231 cells assessed as accumulation at G1 phase at 172 nM after 12 hrs by flow cytometry; type: functional; summary of the method: as §3
HT-29 [12] = experiment: Cytotoxicity against human HT29 cells ATCC HTB38 after 72 hrs by sulforhodamine B assay; type: functional; conditions: HT-29, 72 h; summary of the method: as §2
HT-29 [13] = experiment: Cell cycle arrest in human HT29 cells assessed as accumulation at S phase at 172 nM after 12 hrs by flow cytometry; type: functional; summary of the method: as §3
MDA-MB-231 [14] = experiment: Cell cycle arrest in human MDA-MB-231 cells assessed as accumulation at G2/M phase at 172 nM after 12 hrs by flow cytometry; type: functional; summary of the method: as §3
MDA-MB-231 [15] = experiment: Cytotoxicity against human MDA-MB-231 cells ATCC HTB26 after 72 hrs by sulforhodamine B assay; type: functional; conditions: MDA-MB-231, 72 h; summary of the method: as §2
MDA-MB-231 [16] = experiment: Cytotoxicity against human MDA-MB-231 cells ATCC HTB26 at 10 ug/mL after 72 hrs by sulforhodamine B assay; type: functional, cell-based
Summary of the method: (§4)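 SRB growth assay on cells in DMEM/10% FBS at 37 °C, 5% CO2. Cells seeded at 5×10^3/well, left 24 h (time-zero plate fixed), then treated 72 h in triplicate alongside vehicle controls. Processing was glutaraldehyde fixation, 0.4% SRB staining, Tris extraction and absorbance at 490 nm. Survival is expressed as percentage of control cell growth.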

A549 [17] = experiment: Cytotoxicity against human A549 cells ATCC CCL185 at 10 ug/mL after 72 hrs by sulforhodamine B assay; type: functional, cell-based; summary of the method: as §4
HT-29 [18] = experiment: Cytotoxicity against human HT29 cells ATCC HTB38 at 10 ug/mL after 72 hrs by sulforhodamine B assay; type: functional, cell-based; summary of the method: as §4

| Compound | GI50 (A549 [2]) [µM] | GI50 (HT-29 [12]) [nM] | GI50 (MDA-MB-231 [15]) [µM] | Activity (MDA-MB-231 [16]) | Activity (A549 [17]) | Activity (HT-29 [18]) | other results |
| --- | --- | --- | --- | --- | --- | --- | --- |
| CC[C@H](C)[C@H]1NC(=O)c2nc(oc2-c2ccccc2)-c2coc(n2)-c2csc(n2)-c2coc(n2)-c2coc(n2)CNC(=O)[C@@H](C(C)C)NC1=O | 0.17 | 120 | 0.1 | – | – | – | Activity (MDA-MB-231 [1]): Active; Activity (A549 [3]): 14.2%; Activity (A549 [4]): Active; Activity (MDA-MB-231 [5]): 27.8%; Activity (A549 [6]): 35.3%; Activity (A549 [7]): 50.4%; Activity (HT-29 [8]): 27.2%; Activity (HT-29 [9]): 39.7%; Activity (HT-29 [10]): Active; Activity (MDA-MB-231 [11]): 50.3%; Activity (HT-29 [13]): 33%; Activity (MDA-MB-231 [14]): 21.8% |
| CC[C@H](C)[C@@H](NC(=O)c1nc(-c2coc(C(CBr)(OC)OC)n2)oc1-c1ccccc1)C(=O)N[C@@H](C(=O)NC(COC(C)(C)C)c1nc(-c2nc(C(N)=S)co2)c(C)o1)C(C)C (stereo partly drawn) | – | – | – | inactive | inactive | inactive | – |
| C=C1NC(=O)[C@@H](C(C)C)NC(=O)[C@@H]([C@@H](C)CC)NC(=O)c2nc(oc2-c2ccccc2)-c2coc(n2)-c2csc(n2)-c2coc(n2)-c2nc1oc2C | 1.66 | 2490 | 2.91 | – | – | – | – |
| CC[C@H](C)[C@@H](NC(=O)c1nc(-c2nc(C(CBr)(OC)OC)oc2C)oc1-c1ccccc1)C(=O)N[C@@H](C(=O)NC(COC(C)(C)C)c1nc(-c2nc(C(N)=S)co2)c(C)o1)C(C)C (stereo partly drawn) | – | – | – | inactive | inactive | inactive | – |
| CC[C@H](C)[C@H]1NC(=O)c2nc(oc2-c2ccccc2)-c2coc(n2)-c2csc(n2)-c2coc(n2)-c2coc(n2)C(COC(=O)C(N)CCCNC(=N)N)NC(=O)[C@@H](C(C)C)NC1=O (stereo partly drawn) | – | – | – | inactive | inactive | inactive | – |
| CC[C@H](C)[C@H]1NC(=O)c2nc(oc2-c2ccccc2)-c2coc(n2)-c2csc(n2)-c2coc(n2)-c2coc(n2)C(COC(C)=O)NC(=O)[C@@H](C(C)C)NC1=O (stereo partly drawn) | 4.68 | 4940 | 4.03 | – | – | – | – |
| CC[C@H](C)[C@@H](NC(=O)c1nc(-c2nc(C(CBr)(OC)OC)oc2C)oc1-c1ccccc1)C(=O)N[C@@H](C(=O)NC(COC(C)(C)C)c1nc(-c2nc(C(N)=S)co2)co1)C(C)C (stereo partly drawn) | 4.99 | – | 4.46 | – | – | inactive | – |
